Among the data in ChEMBL document CHEMBL4351015, “Design, synthesis and biological evaluation of 3-(imidazo[1,2-a]pyrazin-3-ylethynyl)-2-methylbenzamides as potent and selective pan-tropomyosin receptor kinase (TRK) inhibitors” (Eur J Med Chem, 2019) are Activity and IC50 values, retold here.

Series [1] has as its system SH-SY5Y. As to the kind of experiment: Antiproliferative activity against human SH-SY5Y cells transfected with TrkB (unknown origin) assessed as reduction in cell viability incubated for 72 hrs by CCK8 assay. It counts as functional, cell-based. A digest of the protocol:
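SH-SY5Y-TrkB cells (SH-SY5Y stably transfected with pRP-TrkB, kept under 0.5 µg/ml puromycin in 1:1 MEM/F-12 with 10% FBS) seeded at 1500-3000/well, left overnight. Compounds 0.000457–3 µM were then added with or without BDNF 10 ng/ml for 72 h. Read-out by CCK8. IC50 came from concentration-response curve fitting, reported as mean ± SD from at least three independent experiments.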
In general terms: Tetrazolium assays rely on reduction of a dye to a coloured formazan, in cell work by metabolically active cells.

Series [2] concerns the target Tyrosine-protein kinase ABL1 (Homo sapiens, UniProt P00519). As to the kind of experiment: Inhibition of recombinant full length human His-tagged ABL1 expressed in baculovirus infected insect cells using tyr 02 as substrate incubated for 2 hr by Z'-Lyte assay.
The subject of series [3] is SH-SY5Y. As to the kind of experiment: Neurotoxicity in human SH-SY5Y cells assessed as reduction in cell viability incubated for 72 hrs by CCK8 assay. The series is classed as toxicity, cell-based.
The target of series [4] is NT-3 growth factor receptor (Homo sapiens, UniProt Q16288). As to the kind of experiment: Inhibition of recombinant human His-tagged TrkC cytoplasmic domain (510 to 825 residues) expressed in baculovirus using tyr 01 as substrate incubated for 1 hr by Z'-Lyte assay.
Sequence of NT-3 growth factor receptor (Q16288 whole entry, the tested form may be a part): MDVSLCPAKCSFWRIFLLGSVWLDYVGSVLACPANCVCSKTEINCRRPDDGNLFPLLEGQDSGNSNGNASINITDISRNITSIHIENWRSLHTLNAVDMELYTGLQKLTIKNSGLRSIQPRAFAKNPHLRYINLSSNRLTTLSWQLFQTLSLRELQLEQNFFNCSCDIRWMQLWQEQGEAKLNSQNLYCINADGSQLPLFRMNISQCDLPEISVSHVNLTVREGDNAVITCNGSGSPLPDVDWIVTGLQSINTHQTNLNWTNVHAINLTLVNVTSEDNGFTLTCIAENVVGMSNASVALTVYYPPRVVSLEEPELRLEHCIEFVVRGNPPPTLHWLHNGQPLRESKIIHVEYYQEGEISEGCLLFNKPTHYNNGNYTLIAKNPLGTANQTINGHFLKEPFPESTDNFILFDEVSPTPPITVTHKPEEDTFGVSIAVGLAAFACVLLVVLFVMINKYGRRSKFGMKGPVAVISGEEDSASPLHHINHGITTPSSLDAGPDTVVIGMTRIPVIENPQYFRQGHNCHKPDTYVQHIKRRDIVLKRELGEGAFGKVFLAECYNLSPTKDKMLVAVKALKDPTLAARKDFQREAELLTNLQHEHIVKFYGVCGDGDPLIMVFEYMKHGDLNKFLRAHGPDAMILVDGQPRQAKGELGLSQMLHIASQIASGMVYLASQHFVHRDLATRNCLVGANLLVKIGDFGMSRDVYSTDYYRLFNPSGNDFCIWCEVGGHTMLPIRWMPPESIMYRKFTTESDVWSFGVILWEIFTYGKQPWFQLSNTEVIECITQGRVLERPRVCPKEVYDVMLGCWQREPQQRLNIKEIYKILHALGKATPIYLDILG
The target of series [5] is BDNF/NT-3 growth factors receptor (Homo sapiens, UniProt Q16620). The series is described as follows: Inhibition of recombinant human His-tagged TrkB catalytic domain (526 to 838 residues) expressed in baculovirus expression system using tyr 01 as substrate incubated for 1 hr by Z'-Lyte assay.
Sequence of BDNF/NT-3 growth factors receptor (Q16620 whole entry, the tested form may be a part): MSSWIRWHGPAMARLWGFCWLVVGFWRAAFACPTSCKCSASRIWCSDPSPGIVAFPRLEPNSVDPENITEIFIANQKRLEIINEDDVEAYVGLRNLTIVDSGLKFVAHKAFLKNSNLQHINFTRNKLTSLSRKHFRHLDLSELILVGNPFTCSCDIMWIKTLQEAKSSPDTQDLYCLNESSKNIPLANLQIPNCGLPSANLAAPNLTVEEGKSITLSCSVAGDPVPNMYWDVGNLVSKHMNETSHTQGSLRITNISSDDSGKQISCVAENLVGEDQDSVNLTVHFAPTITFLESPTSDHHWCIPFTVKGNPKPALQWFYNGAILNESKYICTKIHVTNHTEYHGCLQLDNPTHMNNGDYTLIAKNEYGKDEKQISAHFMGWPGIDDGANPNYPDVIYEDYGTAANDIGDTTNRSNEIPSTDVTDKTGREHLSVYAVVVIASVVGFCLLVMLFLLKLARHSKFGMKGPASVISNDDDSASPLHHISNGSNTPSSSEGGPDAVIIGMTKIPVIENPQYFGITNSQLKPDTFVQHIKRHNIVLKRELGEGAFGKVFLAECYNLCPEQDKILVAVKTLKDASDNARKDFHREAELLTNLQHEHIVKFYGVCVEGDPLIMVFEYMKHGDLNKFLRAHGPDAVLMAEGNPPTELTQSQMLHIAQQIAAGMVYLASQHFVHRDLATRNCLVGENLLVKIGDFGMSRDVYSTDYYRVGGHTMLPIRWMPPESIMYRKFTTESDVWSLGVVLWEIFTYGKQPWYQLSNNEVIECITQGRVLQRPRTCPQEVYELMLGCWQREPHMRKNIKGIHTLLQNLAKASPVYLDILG
For series [6], the target named is High affinity nerve growth factor receptor (Homo sapiens, UniProt P04629). As to the kind of experiment: Inhibition of recombinant human His-tagged TrkA catalytic domain (441 to 796 residues) expressed in baculovirus expression system using tyr 01 as substrate incubated for 1 hr by Z'-Lyte assay.
Sequence of High affinity nerve growth factor receptor (P04629 whole entry, the tested form may be a part): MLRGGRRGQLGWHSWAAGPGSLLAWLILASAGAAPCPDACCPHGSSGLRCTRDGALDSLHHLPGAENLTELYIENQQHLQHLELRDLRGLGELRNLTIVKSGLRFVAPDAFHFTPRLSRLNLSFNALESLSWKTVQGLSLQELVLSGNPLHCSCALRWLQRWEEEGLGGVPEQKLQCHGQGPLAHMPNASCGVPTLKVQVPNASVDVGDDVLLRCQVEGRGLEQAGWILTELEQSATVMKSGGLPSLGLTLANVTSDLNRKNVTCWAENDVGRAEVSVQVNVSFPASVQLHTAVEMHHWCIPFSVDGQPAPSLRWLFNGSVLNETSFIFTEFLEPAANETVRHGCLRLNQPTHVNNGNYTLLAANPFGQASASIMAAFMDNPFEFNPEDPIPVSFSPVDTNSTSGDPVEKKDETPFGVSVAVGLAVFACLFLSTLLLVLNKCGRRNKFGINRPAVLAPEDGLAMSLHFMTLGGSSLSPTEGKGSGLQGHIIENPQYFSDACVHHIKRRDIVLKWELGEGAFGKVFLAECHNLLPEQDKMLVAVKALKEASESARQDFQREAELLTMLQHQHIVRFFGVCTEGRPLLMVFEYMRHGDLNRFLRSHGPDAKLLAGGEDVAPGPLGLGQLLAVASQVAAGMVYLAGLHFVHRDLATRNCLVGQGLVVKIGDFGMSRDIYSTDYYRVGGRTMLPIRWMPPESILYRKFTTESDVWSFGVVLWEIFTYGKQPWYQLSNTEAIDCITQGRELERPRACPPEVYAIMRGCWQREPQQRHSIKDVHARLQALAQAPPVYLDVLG

Each structure is given as a SMILES string. Calls of active or inactive are those of the source. No cut-off for these calls is given here.

As a reminder, the IC50 is the concentration at which inhibition is half-maximal.

Sequence of Tyrosine-protein kinase ABL1 (P00519 whole entry): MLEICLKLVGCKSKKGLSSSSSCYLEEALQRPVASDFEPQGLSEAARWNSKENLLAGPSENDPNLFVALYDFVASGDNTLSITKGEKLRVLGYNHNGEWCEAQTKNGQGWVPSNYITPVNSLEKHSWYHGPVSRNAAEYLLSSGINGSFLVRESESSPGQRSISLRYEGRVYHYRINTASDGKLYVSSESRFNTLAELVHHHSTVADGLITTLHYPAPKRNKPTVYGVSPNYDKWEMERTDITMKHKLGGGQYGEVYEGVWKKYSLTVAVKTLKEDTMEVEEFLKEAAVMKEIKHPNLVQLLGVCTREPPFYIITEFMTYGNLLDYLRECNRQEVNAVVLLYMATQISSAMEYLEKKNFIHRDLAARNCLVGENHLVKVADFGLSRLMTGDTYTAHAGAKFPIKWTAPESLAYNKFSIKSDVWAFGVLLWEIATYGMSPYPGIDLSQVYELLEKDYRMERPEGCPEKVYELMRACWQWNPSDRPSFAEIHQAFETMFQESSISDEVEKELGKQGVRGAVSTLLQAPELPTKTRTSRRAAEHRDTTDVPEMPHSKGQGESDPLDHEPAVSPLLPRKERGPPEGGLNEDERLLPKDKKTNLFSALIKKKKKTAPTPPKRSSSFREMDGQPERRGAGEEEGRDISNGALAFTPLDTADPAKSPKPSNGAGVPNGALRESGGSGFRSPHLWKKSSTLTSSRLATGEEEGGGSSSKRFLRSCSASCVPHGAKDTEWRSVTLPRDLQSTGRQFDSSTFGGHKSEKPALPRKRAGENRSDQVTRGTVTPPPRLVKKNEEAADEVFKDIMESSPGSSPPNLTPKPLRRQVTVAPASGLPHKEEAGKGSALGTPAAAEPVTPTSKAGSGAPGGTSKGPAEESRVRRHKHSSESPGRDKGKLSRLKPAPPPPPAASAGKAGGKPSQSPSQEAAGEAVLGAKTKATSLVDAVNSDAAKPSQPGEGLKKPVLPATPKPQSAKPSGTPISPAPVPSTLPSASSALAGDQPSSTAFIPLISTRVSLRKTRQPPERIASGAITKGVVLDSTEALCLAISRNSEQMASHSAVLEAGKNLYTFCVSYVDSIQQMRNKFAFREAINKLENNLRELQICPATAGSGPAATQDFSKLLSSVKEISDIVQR

Take `O=C(Nc1cnn2ccc(N3CCC[C@@H]3c3cc(F)ccc3F)nc12)N1CC[C@H](O)C1` [LAROTRECTINIB]: in the series on SH-SY5Y [1], the outcome was Active. Moreover, the IC50 in series [2] was over 1000 nM. For the same compound, the Activity entry in the series on SH-SY5Y [3] was “Non-Toxic”.

`CC(C)c1c(C#Cc2cnc3cnccn23)cccc1C(=O)Nc1cc(CN2CCN(C)CC2)cc(C(F)(F)F)c1`: the IC50 in series [2], in series [4], in series [5] and in series [6] was over 1000 nM throughout.

`Cc1cc(CN2CCN(C)CC2)cc(NC(=O)c2cccc(C#Cc3cnc4cnc(-c5ccc(N)cc5)cn34)c2C)c1`: the IC50 in series [2] was over 1000 nM; in series [5], 41.3 nM; in series [6] it was 17.4 nM.

On to `Cc1ccc(C#Cc2cnc3cnccn23)cc1C(=O)Nc1cc(CN2CCN(C)CC2)cc(C(F)(F)F)c1`, for which the IC50 in series [2], in series [5] and in series [6] was over 1000 nM throughout.

`Cc1c(C#Cc2cnc3cnc(-c4ccc(N)cc4)cn23)cccc1C(=O)Nc1cc(CN2CCN(C)CC2)cc(C(C)(C)C)c1`: the IC50 is over 1000 nM in series [2], 15.6 nM in series [5] and 6.4 nM in series [6].

For `Cc1c(C#Cc2cnc3cnc(-c4ccncc4)cn23)cccc1C(=O)Nc1cc(CN2CCN(C)CC2)cc(C(F)(F)F)c1`, the IC50 was over 1000 nM in series [2], 43.5 nM in series [5] and 28.8 nM in series [6].

As to `Cc1c(C#Cc2cnc3cnc(-c4ccc(N)cc4)cn23)cccc1C(=O)Nc1cc(CN2CCN(C)CC2)cc(-c2ccccc2)c1`, the IC50 in series [2] is over 1000 nM; in series [5] it was 24.2 nM; in series [6] it was 7.34 nM.

For the compound `CN1CCN(Cc2cc(NC(=O)c3cccc(C#Cc4cnc5cnccn45)c3)cc(C(F)(F)F)c2)CC1`, the IC50 in series [2] came to 33.3 nM; in series [5], 43.9 nM; in series [6] it was 41.6 nM.

On to `Cc1cc(C#Cc2cnc3cnccn23)cc(C(=O)Nc2cc(CN3CCN(C)CC3)cc(C(F)(F)F)c2)c1`, for which the IC50 is 449 nM in series [2], 178 nM in series [5] and 132 nM in series [6].

Regarding `Cc1c(C#Cc2cnc3cnc(-c4ccc(N)cc4)cn23)cccc1C(=O)Nc1cc(CN2CCN(C)CC2)cc(C(F)(F)F)c1`, the IC50 in series [2] is over 1000 nM; in series [5] it was 13.1 nM; in series [6], 7.75 nM.

Take `Cc1ccc(C(=O)Nc2cc(CN3CCN(C)CC3)cc(C(F)(F)F)c2)cc1C#Cc1cnc2cnccn12`: the IC50 in series [5] came out at 9.37 nM; in series [6] it was 8.24 nM.

Regarding `Cc1c(C#Cc2cnc3cnccn23)cccc1C(=O)Nc1cc(CN2CCN(C)CC2)cc(C(F)(F)F)c1`, the IC50 was over 1000 nM in series [2], 38.3 nM in series [5] and 39.8 nM in series [6].

Turning to `COc1c(C#Cc2cnc3cnccn23)cccc1C(=O)Nc1cc(CN2CCN(C)CC2)cc(C(F)(F)F)c1`, the IC50 in series [2], in series [5] and in series [6] was over 1000 nM each time.

Turning to `CCc1cc(CN2CCN(C)CC2)cc(NC(=O)c2cccc(C#Cc3cnc4cnc(-c5ccc(N)cc5)cn34)c2C)c1`, the IC50 was over 1000 nM in series [2], 9.3 nM in series [5] and 3.56 nM in series [6].

For `Cc1c(C#Cc2cnc3cnc(-c4ccccc4)cn23)cccc1C(=O)Nc1cc(CN2CCN(C)CC2)cc(C(F)(F)F)c1`, the IC50 in series [2] is over 1000 nM; in series [5] it was 22.7 nM; in series [6] it was 29.2 nM.

Regarding `CCc1c(C#Cc2cnc3cnccn23)cccc1C(=O)Nc1cc(CN2CCN(C)CC2)cc(C(F)(F)F)c1`, the IC50 in series [2] is over 1000 nM; in series [5], 315 nM; in series [6], 186 nM.

As for `CN1CCN(Cc2cc(NC(=O)c3cccc(C#Cc4cnc5cnccn45)c3Cl)cc(C(F)(F)F)c2)CC1`, the IC50 in series [2] was over 1000 nM; in series [5] it was 254 nM; in series [6] it was 227 nM.

Consider `CCCc1c(C#Cc2cnc3cnccn23)cccc1C(=O)Nc1cc(CN2CCN(C)CC2)cc(C(F)(F)F)c1`, for which the IC50 in series [2], in series [4], in series [5] and in series [6] was over 1000 nM in each case.
